Measurements reported in ChEMBL document CHEMBL1212940, “Polyacetylenes from the roots of Polyalthia debilis” (2010).
Converted amounts (≈) assume the structure as drawn. The source made the active and inactive calls. The calls are words filed in the database; no cut-off is given here.

Tests used:
Plasmodium falciparum = test: Antimalarial activity against Plasmodium falciparum; assay type: functional, organism-based
NCI-H187 = test: Cytotoxicity against human NCI-H187 cells; assay type: functional, cell-based
KB = test: Cytotoxicity against human KB cells; assay type: functional, cell-based
Candida albicans = test: Antifungal activity against Candida albicans; assay type: functional, organism-based
BC1 = test: Cytotoxicity against human BC1 cells; assay type: functional, cell-based
[1] = system: Mycobacterium tuberculosis; test: Antimycobacterial activity against Mycobacterium tuberculosis H37Ra by microplate alamar blue assay; assay type: functional
Summary of the method: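 Whole-cell microplate Alamar Blue test of M. tuberculosis H37Ra, read out as MIC in µg/mL. Isoniazid and kanamycin sulfate served as reference drugs.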

In the case of `CCCC/C=C\C#CC#CCCCCCCCCCCCC[C@H]1C[C@@H](CO)OC1=O`, the Activity (Plasmodium falciparum) is reported as “inactive”, the Activity (NCI-H187) is reported as “inactive” and the Activity (KB) is reported as “inactive”. The Activity (Candida albicans) was “inactive” and the Activity (BC1) was “inactive”.

With `C=CCC/C=C\C#CC#CCCCCCCCCCC[C@H]1C[C@@H](CO)OC1=O` the Activity (Plasmodium falciparum) was “inactive”, the Activity (NCI-H187) was “inactive” and the Activity (KB) was “inactive”. The Activity (Candida albicans) was “inactive” and the Activity (BC1) was “inactive”.

For `CCCC/C=C/C#CC#CCCCCCCCCCC[C@H]1C[C@@H](CO)OC1=O` [DEBILISONE C], the MIC [1] was 12.5 µg/mL (≈ 32.3 µM), the Activity (Plasmodium falciparum) was “inactive” and the Activity (NCI-H187) was “inactive”. The Activity (KB) was “inactive”, the Activity (Candida albicans) was “inactive” and the Activity (BC1) was “inactive”.

For `C=CCCCCCCC#CCCCCCCCCCC[C@@H]1C[C@@H](CO)OC1=O`, the Activity (Plasmodium falciparum) was “inactive”, the Activity (NCI-H187) was “inactive” and the Activity (KB) was “inactive”. For the same compound, the Activity (Candida albicans) was “inactive” and the Activity (BC1) was “inactive”.

With `C=CCCCCCCC#CCCCC[C@@H]1C[C@@H](CO)OC1=O` the Activity (Plasmodium falciparum) was “inactive”, the Activity (NCI-H187) was “inactive” and the Activity (KB) was “inactive”. For the same compound, the Activity (Candida albicans) was “inactive” and the Activity (BC1) was “inactive”.

With `CCCCCCC#CC#CCCCCCCCCCC[C@H]1C[C@@H](CO)OC1=O` the Activity (Plasmodium falciparum) was “inactive”, the Activity (NCI-H187) was “inactive” and the Activity (KB) was “inactive”. For the same compound, the Activity (Candida albicans) was “inactive” and the Activity (BC1) was “inactive”.

With `CCCCC[C@H](O)C#CC#CCCCCCCCCCC[C@H]1C[C@@H](CO)OC1=O` [DEBILISONE B] the MIC [1] was 25 µg/mL (≈ 61.8 µM), the Activity (Plasmodium falciparum) was “inactive” and the Activity (NCI-H187) was “inactive”. For the same compound, the Activity (KB) was “inactive”, the Activity (Candida albicans) was “inactive” and the Activity (BC1) was “inactive”.

In the case of `C=CCC/C=C/C#CC#CCCCCCCCCCC[C@H]1C[C@@H](CO)OC1=O` [DEBILISONE E], the MIC [1] is reported as 25 µg/mL (≈ 65 µM), the Activity (Plasmodium falciparum) is reported as “inactive” and the Activity (NCI-H187) is reported as “inactive”. The Activity (KB) was “inactive”, the Activity (Candida albicans) was “inactive” and the Activity (BC1) was “inactive”.
